Lmaj promast: Leishmania major promastigote growth inhibition | Leishmania major promastigotes, resazurin fluorescence viability | inhibition, % at 10 µM | 9% of 200,000 active;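 further: promastigotes grown with compound for 44 hours at 28 °C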
CHOP inhibitor: CHOP inhibition in unfolded protein response; CHO-K1 CHOP-promoter luciferase, tunicamycin-induced, 15-18 h; inhibition, % at 10 µM; 3.8% of 220,000 active; AID 2732;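 active means compounds that reduced the stress-induced luciferase reporter signal by more than about 70% of percent inhibition, limit read from the data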;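 further: 0% = tunicamycin plus vehicle and 100% = wells without tunicamycin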
PKD1 inh: inhibitors of human PKD1 kinase | 0.056% of 200,000 active | Q15139 | PKD1 kinase fluorescence polarization assay | inhibition, % (no concentration beside the values)
Target sequence (Q15139 whole entry, looked up): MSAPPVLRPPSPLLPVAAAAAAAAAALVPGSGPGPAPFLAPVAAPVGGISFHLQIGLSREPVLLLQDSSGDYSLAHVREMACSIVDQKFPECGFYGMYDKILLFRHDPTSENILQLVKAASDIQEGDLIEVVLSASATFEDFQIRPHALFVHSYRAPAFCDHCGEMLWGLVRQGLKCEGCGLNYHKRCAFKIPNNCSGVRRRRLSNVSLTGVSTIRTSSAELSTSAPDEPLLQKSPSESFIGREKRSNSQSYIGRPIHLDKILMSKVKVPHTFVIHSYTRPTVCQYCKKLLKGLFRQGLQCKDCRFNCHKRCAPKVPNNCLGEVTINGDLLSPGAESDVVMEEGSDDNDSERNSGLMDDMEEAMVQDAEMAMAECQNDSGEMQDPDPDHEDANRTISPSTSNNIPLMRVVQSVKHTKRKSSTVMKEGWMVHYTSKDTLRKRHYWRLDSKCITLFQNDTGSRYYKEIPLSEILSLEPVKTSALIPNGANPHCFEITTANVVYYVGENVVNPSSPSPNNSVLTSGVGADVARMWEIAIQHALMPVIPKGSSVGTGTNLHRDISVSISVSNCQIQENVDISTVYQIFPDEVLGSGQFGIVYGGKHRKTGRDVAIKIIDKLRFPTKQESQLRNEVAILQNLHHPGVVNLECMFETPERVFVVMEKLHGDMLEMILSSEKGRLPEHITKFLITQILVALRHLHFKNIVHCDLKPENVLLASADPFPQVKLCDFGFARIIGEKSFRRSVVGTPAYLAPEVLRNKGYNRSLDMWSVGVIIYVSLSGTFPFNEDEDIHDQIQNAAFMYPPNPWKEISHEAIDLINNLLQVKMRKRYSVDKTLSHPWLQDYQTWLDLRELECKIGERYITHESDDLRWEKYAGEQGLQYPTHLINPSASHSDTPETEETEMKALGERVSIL
Rad51 HR inh: Rad51 (human) homologous recombination inhibition | 0.085% of 200,000 active | Q06609 | AID 1385 | hRad51 DNA strand exchange, fluorescence dequenching | inhibition, % at 10 µM;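 active means inhibition above 40% at the single screening dose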;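 further: 0% = DMSO control wells and 100% = blanks with heterologous ssDNA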
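System: human Rad51 nucleoprotein filaments preassembled on unlabelled ssDNA. Reagent: labelled 47-mer dsDNA for strand exchange. Schedule: 30-min compound preincubation and 15-min exchange, both room temperature. Measured by: FRET fluorescence dequenching, excitation 485 nm, emission 520 nm. Read-out: Fluorescence-based percent inhibition, control- and blank-normalised. Benchmarks: plate controls and plate blanks.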
Wee1 stabilizer: human Wee1 degradation inhibition, primary screen. P30291. HeLa Luc-Wee1K328M stability, luciferase luminescence; 100% = proteasome inhibitor MG132 effect. reporter increase, % at 5 µM. 1.2% of 220,000 active;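 active means activation above the mean of all tested compounds plus 3 SD, set per screening run, cut at about 8.8% in these data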;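 further: cells exposed to compound for 20 h before luminescence read; 0% = DMSO alone and 100% = MG132 at 30 µM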
Arbovirus anti: blocks arbovirus infection; arbovirus infection cell-based antiviral screen; inhibition, % at 10 µM; 0.37% of 200,000 active; in the data active means inhibition above about 30%
An asterisk follows results filed as active; · = not tested or not shown. Most compounds without a hit are left out; they make up all but 12% or so of the library. Unless noted, no stated cut-off is given here; in the data, active means inhibition above about 50%; inactive means the rest.

SMILES | Lmaj promast | CHOP inhibitor | PKD1 inh | Rad51 HR inh | Wee1 stabilizer | Arbovirus anti
COCc1cc(=O)[nH]c(Nc2nc3ccccc3o2)n1 | 98.8* | 25.6 | -12.4 | -3.1 | 1.4 | -25.8
CCN1CCN(Cc2c(O)ccc3c(=O)c(-c4ccc(OC)c(OC)c4)c(C)oc23)CC1 | 100.0* | · | 9.4 | -15.5 | -2.6 | 7.8
CCOC(=O)C1(CC2CCCCO2)CCN(Cc2cc(F)ccc2-n2cccn2)CC1 (stereo unspecified) | 10.6 | 76.4* | 0.2 | -0.4 | -2.2 | 1.0
CCOc1ccc(N(CC(=O)Nc2c(C)n(C)n(-c3ccccc3)c2=O)S(=O)(=O)c2ccccc2)cc1 | -5.9 | 13.2 | -5.6 | 6.0 | 10.6* | -6.0
O=C(c1ccc(Cl)cc1)C1CCCN(Cc2ccc(Oc3ncccn3)cc2)C1 (stereo unspecified) | 86.2* | 17.6 | -4.7 | -1.5 | 1.9 | 0.2
C#CCn1c(S(=O)(=O)Cc2ccc(C)cc2)nc(-c2ccccc2)c1-c1ccccc1 | 32.4 | 22.2 | 7.2 | -0.2 | 0.3 | 0.5
CC(Oc1cccc(Cl)c1)C(=O)Nc1ccncc1 (stereo unspecified) | -2.4 | 34.6 | -4.3 | -2.9 | -3.7 | 5.8
COc1ccccc1CN1C[C@@H]2C[C@@H](c3cccc(C)n3)N3CCC[C@@]23C1=O | -3.6 | 17.1 | -8.3 | -6.7 | -0.9 | -1.4
COc1ccc(C2c3c(ncn(CCN4CCOCC4)c3=N)Oc3ccc4ccccc4c32)cc1 (stereo unspecified) | 100.0* | 13.7 | -6.4 | 8.7 | 4.3 | -19.7
COc1ccc2nc(NC(=O)C3CCN(S(=O)(=O)c4cnc[nH]4)CC3)sc2c1 | -8.6 | -1.2 | -1.7 | 1.7 | -0.5 | 15.3
CCN1C(=O)/C(=C2\SC(=S)N(NC(=O)c3ccccc3O)C2=O)c2ccccc21 | · | 10.8 | · | · | 0.6 | ·
CC(=O)c1ccc(N=c2scc(C)n2C(C)C)cc1 | 8.3 | -11.8 | -0.1 | -92.5 | 2.1 | 4.2
COc1cc(/C=C2/SC(=O)N(Cc3ccccc3Cl)C2=O)ccc1OCc1ccncc1 | -1.2 | 43.8 | -14.4 | -3.4 | -0.1 | -3.1
O=C(CN1CCN(c2ccc(F)cc2)CC1)NCc1cccs1 | -4.3 | -2.6 | 0.2 | -3.2 | 9.0* | -1.4
OC[C@H]1O[C@@H](n2cnc3c(Nc4ccccc4)ncnc32)C(O)[C@H]1O (stereo partly specified) | · | 3.2 | · | · | · | ·
O=Cc1ccc(OCc2nnsc2Cl)cc1 | -2.0 | -6.8 | 9.3 | 6.8 | 2.3 | -2.8
Cc1cc(C)c2nc(SCC(=O)NCCC3=CCCCC3)cc(C)c2c1 | -1.6 | 92.4* | 2.5 | -4.2 | -1.5 | -14.0
CCOC(=O)c1cnc(-n2nc(C)cc2C)nc1Nc1ccccc1OC | -0.2 | 22.8 | -3.5 | 1.6 | -1.2 | 5.2
O=C(CNC(=O)c1cccc(Br)c1)N/N=C/c1cc(Br)cc(Br)c1O | -9.7 | 90.6* | 8.5 | 1.3 | 0.2 | -4.4
O=C(Nc1nc2c(Br)cc(Br)cc2c(=O)s1)C1CCC1 | · | 90.5* | · | -28.3 | 0.5 | ·
O=C(NCCc1ccccc1F)C1CCCN1S(=O)(=O)c1ccc2ccccc2c1 (stereo unspecified) | 57.4* | -13.3 | -0.4 | 1.2 | -2.1 | -2.6
O=C(NC(=S)Nc1nc2ccc(F)cc2s1)c1ccco1 | 39.1 | -37.5 | -2.8 | 10.7 | -0.6 | 0.8
COc1ccc(C2c3c(-c4ccccc4O)n[nH]c3C(=O)N2Cc2ccco2)cc1 (stereo unspecified) | · | 41.7 | · | -0.8 | -1.1 | ·
CC(C)c1cc(C(=O)Nc2cc(Cl)ccc2O)no1 | -8.6 | · | 2.6 | -3.3 | 1.2 | 12.7
CCOC(=O)N1CCN(C(=O)CSCC(=O)Nc2nc(-c3ccc(OC)cc3)cs2)CC1 | -1.2 | 34.7 | -2.8 | 5.7 | -0.7 | 11.4
SMILES | Lmaj promast | CHOP inhibitor | PKD1 inh | Rad51 HR inh | Wee1 stabilizer | Arbovirus anti
O=C1CCC(C(=O)OCc2cc(=O)oc3ccc4ccccc4c23)=NN1 | · | 8.4 | · | 12.5 | -1.2 | ·
C/C=C/c1ccc(OCCOc2ccc(C=O)cc2)c(OC)c1 | 81.7* | -6.1 | -2.5 | · | -2.5 | -0.6
CCN1CCN(CCNC(=O)C2CCCN(Cc3nc(-c4cccc(Cl)c4)oc3C)C2)CC1 (stereo unspecified) | 94.1* | 6.8 | -1.4 | -7.2 | -1.1 | -23.6
Cc1cc(OCCCCNC(C)C)cc(C(C)C)c1 | 96.5* | 26.6 | -7.7 | · | 2.9 | -7.2
COc1ccc(-c2nc(CN3CCCCC3c3nccn3C)c(C)o2)c(C)c1C (stereo unspecified) | 96.5* | -1.8 | -2.0 | 2.5 | -3.0 | -14.3
CCOC(=O)C1CCN(c2ncnc3c2cnn3-c2ccc(Cl)cc2)CC1 | 15.6 | 58.4 | -10.8 | · | -3.1 | -0.4
O=P(c1ccccc1)(c1ccccc1)c1nc(-c2ccccc2)oc1NCc1ccccc1 | 28.2 | 23.9 | 8.5 | -12.2 | 0.1 | -0.2
Cc1oc(-c2ccc(Cl)cc2)nc1CS(=O)CC(=O)NCCN1CCCC1 (stereo unspecified) | -2.4 | 14.8 | -3.1 | -13.2 | 1.5 | -5.2
